Converted amounts (≈) assume the structure as drawn. The source made the active and inactive calls. No cut-off for these calls is given here.
Assays:
[1] = target: T1, Cysteinyl leukotriene receptor 1 (Homo sapiens, UniProt Q9Y271); experiment: Antagonist potency at human CysLT1R expressed in African green monkey COS7 cells assessed as inhibition of LTD4-induced Ca2+ levels after 60 mins by fura-2/AM-fluorescence based spectrofluorimetry; assay type: functional, cell-based; conditions: read-out: pA2 (converted)
T1 sequence (Q9Y271 whole entry): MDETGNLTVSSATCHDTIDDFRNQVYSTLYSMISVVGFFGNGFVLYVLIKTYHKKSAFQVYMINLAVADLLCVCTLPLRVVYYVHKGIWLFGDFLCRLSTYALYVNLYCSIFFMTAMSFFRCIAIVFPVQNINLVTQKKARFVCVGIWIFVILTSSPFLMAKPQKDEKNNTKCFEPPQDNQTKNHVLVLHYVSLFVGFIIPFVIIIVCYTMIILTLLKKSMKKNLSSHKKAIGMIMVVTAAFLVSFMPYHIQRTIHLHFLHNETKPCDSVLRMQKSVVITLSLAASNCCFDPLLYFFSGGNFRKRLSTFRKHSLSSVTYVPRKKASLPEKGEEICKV

[2] = target: T2, Bifunctional epoxide hydrolase 2 (Homo sapiens, UniProt P34913); experiment: Inhibition of recombinant human sEH using PHOME as substrate preincubated for 30 mins followed by substrate addition and measured after 30 mins by spectrofluorimetry
T2 sequence (P34913 whole entry): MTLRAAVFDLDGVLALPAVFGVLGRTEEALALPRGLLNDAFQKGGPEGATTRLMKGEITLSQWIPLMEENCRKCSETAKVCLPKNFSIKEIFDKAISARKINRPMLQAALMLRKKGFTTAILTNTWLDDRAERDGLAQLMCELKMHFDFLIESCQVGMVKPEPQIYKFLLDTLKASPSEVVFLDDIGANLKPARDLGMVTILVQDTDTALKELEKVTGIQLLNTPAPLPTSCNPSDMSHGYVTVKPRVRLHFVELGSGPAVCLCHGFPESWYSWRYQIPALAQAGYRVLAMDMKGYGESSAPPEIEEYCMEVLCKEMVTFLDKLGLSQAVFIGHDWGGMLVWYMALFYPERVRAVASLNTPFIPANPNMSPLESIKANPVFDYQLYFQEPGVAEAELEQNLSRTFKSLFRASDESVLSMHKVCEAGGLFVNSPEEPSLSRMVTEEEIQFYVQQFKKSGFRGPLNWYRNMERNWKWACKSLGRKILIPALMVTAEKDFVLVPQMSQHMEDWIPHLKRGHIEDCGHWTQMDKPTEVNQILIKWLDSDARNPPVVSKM

[3] = target: T3, Peroxisome proliferator-activated receptor gamma (Homo sapiens, UniProt P37231); experiment: Partial agonist activity at human PPARgamma LBD expressed HEK293T cells after 12 to 14 hrs by dual-glo luciferase reporter gene assay
T3 sequence (P37231 whole entry): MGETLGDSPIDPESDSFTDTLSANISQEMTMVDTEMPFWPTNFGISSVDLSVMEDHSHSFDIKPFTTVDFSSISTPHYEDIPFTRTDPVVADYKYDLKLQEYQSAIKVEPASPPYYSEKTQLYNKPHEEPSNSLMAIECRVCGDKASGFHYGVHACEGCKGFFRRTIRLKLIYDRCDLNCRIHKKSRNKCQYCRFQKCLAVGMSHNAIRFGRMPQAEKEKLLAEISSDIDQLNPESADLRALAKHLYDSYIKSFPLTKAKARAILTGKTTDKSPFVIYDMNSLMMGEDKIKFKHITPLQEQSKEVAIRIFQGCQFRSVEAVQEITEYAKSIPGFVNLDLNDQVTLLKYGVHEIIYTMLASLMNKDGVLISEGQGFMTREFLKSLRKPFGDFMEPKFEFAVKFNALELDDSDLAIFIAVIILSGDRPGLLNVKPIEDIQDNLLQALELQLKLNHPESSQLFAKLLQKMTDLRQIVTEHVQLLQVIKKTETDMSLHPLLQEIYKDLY

[4] = target: T4, Nuclear receptor subfamily 1 group I member 2 (Homo sapiens, UniProt O75469); experiment: Agonist activity at human PXR LBD expressed HEK293T cells at 10 uM after 12 to 14 hrs by dual-glo luciferase reporter gene assay; assay type: ADME
T4 sequence (O75469 whole entry): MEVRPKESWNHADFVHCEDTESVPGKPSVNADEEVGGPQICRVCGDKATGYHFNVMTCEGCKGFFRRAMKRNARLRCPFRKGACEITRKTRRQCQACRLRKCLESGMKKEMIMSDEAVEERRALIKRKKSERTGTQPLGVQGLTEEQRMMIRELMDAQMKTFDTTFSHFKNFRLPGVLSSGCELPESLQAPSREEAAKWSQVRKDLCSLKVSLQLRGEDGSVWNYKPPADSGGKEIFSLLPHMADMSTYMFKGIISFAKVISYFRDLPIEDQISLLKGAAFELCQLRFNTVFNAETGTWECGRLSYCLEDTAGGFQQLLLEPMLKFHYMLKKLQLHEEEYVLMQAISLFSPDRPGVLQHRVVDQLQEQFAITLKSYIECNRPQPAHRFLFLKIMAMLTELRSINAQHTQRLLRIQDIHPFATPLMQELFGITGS

[5] = Lipophilicity, log D of the compound at 30 uM at pH 7.4 by HPLC method; assay type: physicochemical; conditions: buffer
[6] = target: T5, Nuclear receptor subfamily 1 group I member 3 (Homo sapiens, UniProt Q14994); experiment: Agonist activity at human CAR LBD expressed HEK293T cells at 10 uM after 12 to 14 hrs by dual-glo luciferase reporter gene assay; assay type: ADME
T5 sequence (Q14994 whole entry): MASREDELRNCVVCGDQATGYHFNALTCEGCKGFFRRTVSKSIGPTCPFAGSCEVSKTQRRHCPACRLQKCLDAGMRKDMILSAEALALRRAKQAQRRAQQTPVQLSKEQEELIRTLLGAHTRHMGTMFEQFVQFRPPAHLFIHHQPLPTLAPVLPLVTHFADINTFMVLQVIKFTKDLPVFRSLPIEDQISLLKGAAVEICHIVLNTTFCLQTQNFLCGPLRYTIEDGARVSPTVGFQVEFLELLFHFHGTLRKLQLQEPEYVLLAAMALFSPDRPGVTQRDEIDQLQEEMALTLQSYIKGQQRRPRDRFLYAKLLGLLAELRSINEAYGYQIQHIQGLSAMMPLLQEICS

[7] = Aqueous solubility of the compound at 5 mg after 24 hrs by HPLC analysis; assay type: physicochemical; conditions: water
Mus musculus [8] = experiment: Anti-inflammatory activity in zymosan-induced paw edema C57BL/6N mouse model assessed as reduction in paw edema at 10 mg/kg, po via gavage pretreated for 30 mins followed by zymosan injection and measured after 24 hrs post zymosan injection by plethysmometry; assay type: functional, organism-based
Procedure, shortened: (§1)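 Zymosan was injected intraplantar into one hindpaw of C57BL/6N mice. Test compound or vehicle was given orally at 10 mg/kg 30 min beforehand. Paw edema was measured by plethysmometry at 8 h and 24 h after zymosan, with the contralateral hindpaw as a control.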

[9] = Metabolic stability in Sprague-Dawley rat liver microsomes assessed as compound remaining at 10 uM in presence of NADPH regenerating system after 4 hrs by HPLC analysis; assay type: ADME, microsome; conditions: read-out: Stability
Mus musculus [10] = experiment: Anti-inflammatory activity in zymosan-induced paw edema C57BL/6N mouse model assessed as reduction in paw edema at 10 mg/kg, po via gavage pretreated for 30 mins followed by zymosan injection and measured after 8 hrs post zymosan injection by plethysmometry; assay type: functional, organism-based; procedure, shortened: as §1
[11] = target: T6, Peroxisome proliferator-activated receptor gamma (Mus musculus, UniProt P37238); experiment: Agonist activity at PPARgamma in mouse 3T3-L1 cells assessed as induction of adipocyte differentiation at 1 uM after 15 days by Oil Red O staining-based assay; assay type: cell-based; conditions: 3t3-l1, 360 h
T6 sequence (P37238 whole entry): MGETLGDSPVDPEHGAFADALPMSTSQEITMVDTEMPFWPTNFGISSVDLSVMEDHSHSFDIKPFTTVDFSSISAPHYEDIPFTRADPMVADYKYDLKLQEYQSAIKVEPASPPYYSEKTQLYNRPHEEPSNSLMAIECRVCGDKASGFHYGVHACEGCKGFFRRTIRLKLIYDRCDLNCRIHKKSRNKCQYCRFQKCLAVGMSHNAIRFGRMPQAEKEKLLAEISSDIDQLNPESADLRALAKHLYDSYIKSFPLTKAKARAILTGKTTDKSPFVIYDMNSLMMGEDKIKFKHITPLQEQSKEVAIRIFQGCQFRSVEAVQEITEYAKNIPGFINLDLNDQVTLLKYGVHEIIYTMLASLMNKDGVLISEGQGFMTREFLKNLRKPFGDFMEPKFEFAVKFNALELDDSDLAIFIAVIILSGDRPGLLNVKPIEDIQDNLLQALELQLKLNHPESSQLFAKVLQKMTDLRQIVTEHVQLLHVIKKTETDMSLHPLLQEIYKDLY

[12] = target: T7, Peroxisome proliferator-activated receptor gamma (Mus musculus) (UniProt P37238); experiment: Agonist activity at PPARgamma in mouse 3T3-L1 cells assessed as increase in CPT1A mRNA expression at 1 uM after 15 days by quantitative real-time PCR method; assay type: cell-based
T7 sequence (whole entry): T6 sequence (P37238 whole entry)

[13] = target: T6, Peroxisome proliferator-activated receptor gamma; experiment: Agonist activity at PPARgamma in mouse 3T3-L1 cells assessed as increase in CD36 mRNA expression at 1 uM after 15 days by quantitative real-time PCR method; assay type: cell-based; conditions: 3t3-l1, 360 h
Mus musculus [14] = experiment: Time at which plasma concentration stays above in-vitro EC50 for partial agonist activity at PPARgamma in C57BL/6JRj mouse at 10 mg/kg, po by LC-MS/MS analysis; assay type: organism-based; conditions: in vivo
Procedure, shortened: (§2)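 Four healthy wild-type male C57Bl6/J mice received a single oral dose of 10 mg/kg. Plasma concentrations were followed over time to give uptake, bioavailability and terminal half-life. Results are mean±SEM, n=4.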

HepG2 = experiment: Cytotoxicity against human HepG2 cells at 1 to 100 uM after 48 hrs by WST assay; assay type: cell-based; conditions: hepg2, 48 h
[15] = Elimination half life in C57BL/6JRj mouse at 10 mg/kg, po by LC-MS/MS analysis; assay type: ADME, organism-based; conditions: in vivo, read-out: beta t1/2 (converted); procedure, shortened: as §2
Mus musculus [16] = experiment: Time at which plasma concentration stays above in-vitro IC50 for sEH in C57BL/6JRj mouse at 10 mg/kg, po by LC-MS/MS analysis; assay type: ADME, organism-based; conditions: in vivo; procedure, shortened: as §2
Mus musculus [17] = experiment: Drug uptake in C57BL/6JRj mouse at 10 mg/kg, po by LC-MS/MS analysis; assay type: ADME, organism-based; conditions: in vivo; procedure, shortened: as §2
Mus musculus [18] = experiment: Activation of PPARgamma in C57BL/6JRj mouse assessed as up-regulation of CD36 expression at 10 mg/kg, po administered as single dose measured at 8 hrs post dose relative to untreated control; assay type: functional, organism-based
Procedure, shortened: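 Healthy wild-type male C57BL6/J mice were dosed orally at 10 mg/kg or with vehicle. Hepatic transcription of the PPARγ target gene CD36 was assessed in liver against vehicle-treated animals. Mean±SEM, n(vehicle)=2, n(treated)=4.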

Mus musculus [19] = experiment: Time at which plasma concentration stays above in-vitro pA2 for CysLT1 in C57BL/6JRj mouse at 10 mg/kg, po by LC-MS/MS analysis; assay type: ADME, organism-based; conditions: in vivo; procedure, shortened: as §2
[20] = target: T6, Peroxisome proliferator-activated receptor gamma; experiment: Agonist activity at PPARgamma in mouse 3T3-L1 cells assessed as induction of adipocyte differentiation at 0.3 to 3 uM after 15 days by Oil Red O staining-based assay; assay type: cell-based; conditions: 3t3-l1, 360 h

Structure (SMILES)	Kb [1]	IC50 [2]	EC50 [3]	other results
COc1cc(C(=O)NS(=O)(=O)c2ccccc2C)ccc1Cc1cn(C)c2ccc(NC(=O)OC3CCCC3)cc12 [ZAFIRLUKAST]	–	2000 nM	2440 nM	Activity [4]: Active; logD at 30 µM [5]: 2.47; Activity [6]: Active; solubility at 24 h [7]: 0.14 µg/mL (≈ 0.243 µM); Activity (Mus musculus [8]): inactive; remaining at 4 h, 10 µM [9]: 73%; Activity (Mus musculus [10]): inactive
COc1cc(C(=O)NS(=O)(=O)c2ccccc2C)ccc1Cc1cn(C)c2ccc(NC(=O)NC3CCCCC3)cc12	25.1 nM	150 nM	670 nM	–
CN(CCOc1ccc(CC2SC(=O)NC2=O)cc1)c1ccccn1 (stereo not drawn) [ROSIGLITAZONE]	–	–	–	Activity [11]: Active; Activity [12]: Active; Activity [13]: Active
COc1cc(C(=O)NS(=O)(=O)c2cc(Cl)cc(Cl)c2)ccc1Cc1cn(C)c2ccc(NC(=O)NC3CCCCC3)cc12	6.31 nM	550 nM	740 nM	–
COc1cc(C(=O)NS(=O)(=O)c2ccccc2)ccc1Cc1cn(C)c2ccc(NC(=O)NC3CCCCC3)cc12	2 nM	–	–	logD at 30 µM [5]: 1.7; Time (Mus musculus [14]): 4 h; Activity [6]: Not Active; Activity (HepG2): Non-Toxic; half-life [15]: 1.9 h; solubility at 24 h [7]: 2.1 µg/mL (≈ 3.65 µM); Activity (Mus musculus [8]): Active; remaining at 4 h, 10 µM [9]: 65%; Time (Mus musculus [16]): 8 h; Activity [12]: inactive; Drug uptake (Mus musculus [17]): Active; Activity (Mus musculus [18]): Active; Time (Mus musculus [19]): 8 h; Activity [20]: Not Active; Activity (Mus musculus [10]): inactive; Activity [13]: Not Active
COc1cc(C(=O)NS(=O)(=O)c2cccc(Cl)c2)ccc1Cc1cn(C)c2ccc(NC(=O)OC3CCCC3)cc12	0.1 nM	7000 nM	140 nM	–
COc1cc(C(=O)NS(=O)(=O)c2ccccc2C)ccc1Cc1cn(C)c2ccc(NC(=O)NC3CCCC3)cc12	0.794 nM	590 nM	2490 nM	–

More lines, main results first:

Kb [1]	IC50 [2]	EC50 [3]	Structure (SMILES)	other results
5.01 nM	1490 nM	350 nM	COc1cc(C(=O)NS(=O)(=O)c2cccc(C(F)(F)F)c2)ccc1Cc1cn(C)c2ccc(NC(=O)NC3CCCCC3)cc12	–
1.26 nM	680 nM	370 nM	COc1cc(C(=O)NS(=O)(=O)c2cccc(Cl)c2)ccc1Cc1cn(C)c2ccc(NC(=O)NC3CCCCC3)cc12	–
12.6 nM	410 nM	200 nM	COc1cc(C(=O)NS(=O)(=O)c2cccc(F)c2)ccc1Cc1cn(C)c2ccc(NC(=O)NC3CCCCC3)cc12	–
0.0794 nM	2500 nM	230 nM	COc1cc(C(=O)NS(=O)(=O)c2ccccc2)ccc1Cc1cn(C)c2ccc(NC(=O)OC3CCCC3)cc12	–
